From ChEMBL document CHEMBL2177043, “HIV-1 X4 activities of polycationic "viologen" based dendrimers by interaction with the chemokine receptor CXCR4: study of structure-activity relationship” (J Med Chem, 2012)
Active and inactive are the calls of the source. The calls are words filed in the database; no cut-off is given here.

Columns and labels:
[1] = molecular target: T1, C-X-C chemokine receptor type 4 (Homo sapiens, UniProt P61073); test: Agonist activity against CXCR4 expressed in U87.CD.CXCR4 cells assessed as stimulation of calcium signaling incubated for 10 mins by FLIPR; type: functional, cell-based
T1 sequence (P61073 whole entry): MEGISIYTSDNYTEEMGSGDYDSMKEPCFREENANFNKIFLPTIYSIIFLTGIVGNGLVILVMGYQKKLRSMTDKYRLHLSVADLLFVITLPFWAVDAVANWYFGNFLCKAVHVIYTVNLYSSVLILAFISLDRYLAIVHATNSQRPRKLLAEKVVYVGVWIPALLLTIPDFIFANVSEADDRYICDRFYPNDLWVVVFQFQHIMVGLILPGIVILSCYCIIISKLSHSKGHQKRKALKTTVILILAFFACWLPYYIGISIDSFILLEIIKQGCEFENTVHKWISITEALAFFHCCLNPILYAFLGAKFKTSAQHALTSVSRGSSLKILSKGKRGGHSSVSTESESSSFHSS
Method in brief: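 U87.CD4 cells stably carrying CXCR4 or CCR5, trypsinized and seeded at 2 × 10⁴ cells/well on 0.2% gelatin the day before. Loaded with Fluo-3 AM (4 μM, 45 min, 37 °C), washed, then exposed to test agents alone at varied concentrations in assay buffer for 10 min at 37 °C. Cytosolic Ca²⁺ rise monitored over time by FLIPR to detect any agonist-triggered signal.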

[2] = molecular target: T2, C-C chemokine receptor type 5 (Homo sapiens, UniProt P51681); test: Antagonist activity against CCR5 expressed in U87.CD4.CCR5 cells assessed as inhibition of CCL3L1-induced calcium signaling incubated for 10 mins by FLIPR; type: functional, cell-based
T2 sequence (P51681 whole entry, looked up): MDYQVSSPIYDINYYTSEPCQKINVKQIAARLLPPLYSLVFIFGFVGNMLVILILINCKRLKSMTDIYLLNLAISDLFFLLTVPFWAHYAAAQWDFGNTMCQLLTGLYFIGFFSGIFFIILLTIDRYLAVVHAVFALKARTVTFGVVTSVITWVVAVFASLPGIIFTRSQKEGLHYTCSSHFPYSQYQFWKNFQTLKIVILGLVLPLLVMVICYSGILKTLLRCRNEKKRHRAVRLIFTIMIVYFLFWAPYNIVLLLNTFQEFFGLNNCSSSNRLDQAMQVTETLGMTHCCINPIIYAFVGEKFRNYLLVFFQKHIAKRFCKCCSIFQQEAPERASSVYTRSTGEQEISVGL
Method in brief: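 U87.CD4.CCR5 cells seeded at 2 × 10⁴/well on 0.2% gelatin the day before, loaded with 4 μM Fluo-3 AM for 45 min at 37 °C, washed, then preincubated with compounds at varied concentrations in assay buffer for 10 min at 37 °C. Stimulated with 10 ng/mL LD78β (CCL3L1); Ca²⁺ flux recorded by FLIPR.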

[3] = Cytotoxicity against human PBMC cells by MTT assay; type: cell-based
[4] = test system: Human immunodeficiency virus 1; test: Antiviral activity against X4 HIV1 NL4.3 infected in human PBMC assessed as inhibition of viral replication pre-incubated for 30 mins measured 5 days post infection by MTT assay; type: functional, organism-based; settings: Human immunodeficiency virus 1, NL4.3
Method in brief: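 Human PBMC infected with HIV-1 NL4.3. IC₅₀ is the concentration inhibiting viral replication by 50%, averaged over two independent experiments. Cytotoxicity (CC₅₀, 50% loss of PBMC viability) evaluated in the same assay.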

[5] = Cytotoxicity against human MT4 cells by MTT assay; type: cell-based
[6] = test system: Human immunodeficiency virus 1; test: Antiviral activity against X4 HIV1 NL4.3 infected in human MT4 cells assessed as inhibition of viral replication pre-incubated for 30 mins […]; type: functional, organism-based; settings: Human immunodeficiency virus 1, NL4.3, MT4
[7] = molecular target: T1, C-X-C chemokine receptor type 4; test: Antagonist activity against CXCR4 expressed in U87.CD.CXCR4 cells assessed as inhibition of CXCL12-induced calcium signaling incubated for 10 mins by FLIPR; type: functional, cell-based
Method in brief: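 U87.CD4.CXCR4 cells seeded at 2 × 10⁴/well on 0.2% gelatin the day before, loaded with 4 μM Fluo-3 AM for 45 min at 37 °C, washed, then preincubated with compounds at varied concentrations in assay buffer for 10 min at 37 °C. Challenged with 25 ng/mL CXCL12; Ca²⁺ flux followed over time by FLIPR.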

[8] = molecular target: T1, C-X-C chemokine receptor type 4; test: Inhibition of CXCL-12'AF647 binding to CXCR4 in human SUPT1 cells incubated for 15 mins by FACS; type: cell-based
Method in brief: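 SupT1 cells (high CXCR4) washed, then incubated 15 min at room temperature with compounds at varied concentrations in HBSS containing 20 mM HEPES and 0.2% BSA, pH 7.4. CXCL12-AF647 added at 25 ng/mL final for 30 min at room temperature. Cells washed, fixed in 1% paraformaldehyde, and read by flow cytometry on FL4.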

[9] = molecular target: T1, C-X-C chemokine receptor type 4; test: Inhibition of anti-CXCR4 mAbs clone 1D9 binding to CXCR4 in human SUPT1 cells incubated for 30 mins by FACS
[10] = molecular target: T1, C-X-C chemokine receptor type 4; test: Inhibition of anti-CXCR4 mAbs clone 173 binding to CXCR4 in human SUPT1 cells incubated for 30 mins by FACS
[11] = molecular target: T1, C-X-C chemokine receptor type 4; test: Inhibition of anti-CXCR4 mAbs clone 12G5 binding to CXCR4 in human SUPT1 cells incubated for 30 mins by FACS
[12] = molecular target: T2, C-C chemokine receptor type 5; test: Agonist activity against CCR5 expressed in U87.CD4.CCR5 cells assessed as stimulation of calcium signaling incubated for 10 mins by FLIPR
[13] = molecular target: T2, C-C chemokine receptor type 5; test: Antagonist activity against CCR5 expressed in U87.CD4.CCR5 cells assessed as inhibition of CCL3L1-induced calcium signaling incubated for 10 mins by FLIPR

For Cc1cn(CCC[n+]2ccc(-c3cc[n+](Cc4cc(C[n+]5ccc(-c6cc[n+](CCCn7cc(C)c(=O)[nH]c7=O)cc6)cc5)cc(C[n+]5ccc(-c6cc[n+](Cc7cc(C[n+]8ccc(-c9cc[n+](Cc%10cc(C[n+]%11ccc(-c%12cc[n+](CCCn%13cc(C)c(=O)[nH]c%13=O)cc%12)cc%11)cc(C[n+]%11ccc(-c%12cc[n+](CCCn%13cc(C)c(=O)[nH]c%13=O)cc%12)cc%11)c%10)cc9)cc8)cc(C[n+]8ccc(-c9cc[n+](Cc%10cc(C[n+]%11ccc(-c%12cc[n+](Cc%13cc(C[n+]%14ccc(-c%15cc[n+](Cc%16cc(C[n+]%17ccc(-c%18cc[n+](CCCn%19cc(C)c(=O)[nH]c%19=O)cc%18)cc%17)cc(C[n+]%17ccc(-c%18cc[n+](CCCn%19cc(C)c(=O)[nH]c%19=O)cc%18)cc%17)c%16)cc%15)cc%14)cc(C[n+]%14ccc(-c%15cc[n+](Cc%16cc(C[n+]%17ccc(-c%18cc[n+](CCCn%19cc(C)c(=O)[nH]c%19=O)cc%18)cc%17)cc(C[n+]%17ccc(-c%18cc[n+](CCCn%19cc(C)c(=O)[nH]c%19=O)cc%18)cc%17)c%16)cc%15)cc%14)c%13)cc%12)cc%11)cc(C[n+]%11ccc(-c%12cc[n+](Cc%13cc(C[n+]%14ccc(-c%15cc[n+](Cc%16cc(C[n+]%17ccc(-c%18cc[n+](CCCn%19cc(C)c(=O)[nH]c%19=O)cc%18)cc%17)cc(C[n+]%17ccc(-c%18cc[n+](CCCn%19cc(C)c(=O)[nH]c%19=O)cc%18)cc%17)c%16)cc%15)cc%14)cc(C[n+]%14ccc(-c%15cc[n+](Cc%16cc(C[n+]%17ccc(-c%18cc[n+](CCCn%19cc(C)c(=O)[nH]c%19=O)cc%18)cc%17)cc(C[n+]%17ccc(-c%18cc[n+](CCCn%19cc(C)c(=O)[nH]c%19=O)cc%18)cc%17)c%16)cc%15)cc%14)c%13)cc%12)cc%11)c%10)cc9)cc8)c7)cc6)cc5)c4)cc3)cc2)c(=O)[nH]c1=O.F[P-](F)(F)(F)(F)F.F[P-](F)(F)(F)(F)F.F[P-](F)(F)(F)(F)F.F[P-](F)(F)(F)(F)F.F[P-](F)(F)(F)(F)F.F[P-](F)(F)(F)(F)F.F[P-](F)(F)(F)(F)F.F[P-](F)(F)(F)(F)F.F[P-](F)(F)(F)(F)F.F[P-](F)(F)(F)(F)F.F[P-](F)(F)(F)(F)F.F[P-](F)(F)(F)(F)F.F[P-](F)(F)(F)(F)F.F[P-](F)(F)(F)(F)F.F[P-](F)(F)(F)(F)F.F[P-](F)(F)(F)(F)F.F[P-](F)(F)(F)(F)F.F[P-](F)(F)(F)(F)F.F[P-](F)(F)(F)(F)F.F[P-](F)(F)(F)(F)F.F[P-](F)(F)(F)(F)F.F[P-](F)(F)(F)(F)F.F[P-](F)(F)(F)(F)F.F[P-](F)(F)(F)(F)F.F[P-](F)(F)(F)(F)F.F[P-](F)(F)(F)(F)F.F[P-](F)(F)(F)(F)F.F[P-](F)(F)(F)(F)F.F[P-](F)(F)(F)(F)F.F[P-](F)(F)(F)(F)F.F[P-](F)(F)(F)(F)F.F[P-](F)(F)(F)(F)F.F[P-](F)(F)(F)(F)F.F[P-](F)(F)(F)(F)F.F[P-](F)(F)(F)(F)F.F[P-](F)(F)(F)(F)F.F[P-](F)(F)(F)(F)F.F[P-](F)(F)(F)(F)F.F[P-](F)(F)(F)(F)F.F[P-](F)(F)(F)(F)F.F[P-](F)(F)(F)(F)F.F[P-](F)(F)(F)(F)F, which Activity [1] is on record?
The Activity was “inactive”.

What about the IC50 [2] of the same compound?
Its IC50 is 1750 nM.

And the CC50 [3]?
The CC50 was 20 µg/mL.

What about the IC50 [4] of the same compound?
The IC50 was 2.32 µg/mL.

And the CC50 [5]?
Its CC50 is 9 µg/mL.

What about the IC50 [6] of the same compound?
Its IC50 is 1.5 µg/mL.

What about the IC50 [7] of the same compound?
Its IC50 is 38.3 nM.

And the inhibition [7]?
Its inhibition is “Dose-dependent effect”.

And the IC50 [8]?
The IC50 was 124 nM.

What about the IC50 [9] of the same compound?
Its IC50 is 233 nM.

What about the inhibition [9] of the same compound?
The inhibition was “Dose-dependent effect”.

What about the IC50 [10] of the same compound?
Its IC50 is 191 nM.

What about the inhibition [10] of the same compound?
The inhibition was “Dose-dependent effect”.

What about the IC50 [11] of the same compound?
Its IC50 is 178 nM.

What about the inhibition [11] of the same compound?
Its inhibition is “Dose-dependent effect”.

What about the Activity [12] of the same compound?
The Activity was “inactive”.

And the inhibition [13]?
Its inhibition is “Dose-dependent effect”.
